Reference: PMC2933822 (Chemical research in toxicology, 2010)
“Also recorded” adds a separate entry of the source. Read-outs that look alike come from different tables or passages of the source.

Tests used:
[1] = tested on: Human HaCaT keratinocytes; assay: Phototoxicity / dark cytotoxicity, neutral red uptake assay, UVA; format: cell-based; details: for IC50: HaCaT
[2] = tested on: cisplatin-resistant derivative cell line A2780CIS; assay: Phototoxicity / dark cytotoxicity, neutral red uptake assay, UVA; format: cell-based, human; details: for IC50: neutral red dye uptake
Summary of the method: (§1)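 Cells were kept antibiotic-free in RPMI with 10% FBS at 37 °C in 5% CO2. They were washed in PBS, then given the test compound in EBSS for 1 h at 37 °C. Light plates received 5 J cm−2 UVA (1.77 mW cm−2, λmax 365 nm, below 320 nm filtered); dark plates were sham irradiated in parallel. Read-out was neutral red uptake. IC50 came from non-linear regression, 2-4 experiments in triplicate. The ratio is cisplatin IC50 (same conditions) over complex IC50.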

[3] = tested on: A2780 human ovarian carcinoma cells; assay: as above; format: cell-based; details: for IC50: neutral red dye uptake; for IC50 (cisplatin)/IC50(photoPt): A2780, fold difference vs cisplatin under identical conditions
Summary of the method: as §1

HaCaT, A2780, A2780CIS = assay: Photo- and dark cytotoxicity stated in words across the cell lines; format: cell-based, human; details: UVA 365 nm irradiation
Summary of the method: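 HaCaT keratinocytes (DMEM, 5% FBS, 1% non-essential amino acids) and A2780 or A2780CIS cells (RPMI, 10% FBS) were grown at 37 °C without antibiotics. Cells were PBS-washed, then exposed 1 h at 37 °C to test compound in EBSS. They received 5 J cm−2 UVA (1.77 mW cm−2, λmax 365 nm, <320 nm filtered), with sham-irradiated parallel dark plates. Read-out was neutral red uptake. IC50s came from non-linear regression, 2-4 experiments in triplicate.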

DNA = assay: Comet assay; format: cell-based, human; details: +UVA 5 J cm^−2, then H2O2
[4] = tested on: cisplatin-resistant derivative cell line A2780CIS; details: cited from earlier work
[5] = tested on: Human HaCaT keratinocytes; details: cited from earlier work
[6] = tested on: A2780 human ovarian carcinoma cells; details: cited from earlier work
a number of cell lines = details: photoactivated; cited from earlier work
[7] = +365 nm (5 J cm^−2 UVA), 1 h treatment, neutral red dye uptake
[8] = Dark (sham irradiated), neutral red dye uptake

CN(C)CCCN1c2ccccc2Sc2ccc(Cl)cc21 [CPZ, Chlorpromazine, reference compound]
IC50 ([1]; Homo sapiens, light or radiation study): 240 µM | IC50 ([1]; Homo sapiens, light or radiation study, 1 h): 9 µM

cis,trans,cis-[Pt(N3)2(OH)2(NH3)(pentylamine)] [Complex 6c]
IC50 ([2]; +365 nm (5 J cm^−2 UVA)): > 240 µM | IC50 ([2]; Dark (sham irradiated)): > 240 µM | IC50 [1, 7]: 224 µM | IC50 [1, 8]: > 240 µM | IC50 ([3]; A2780, +365 nm (5 J cm^−2 UVA)): > 240 µM | IC50 ([3]; A2780, Dark (sham irradiated)): > 240 µM | IC50 (cisplatin)/IC50(photoPt) [3]: 0.6

cis,trans,cis-[Pt(N3)2(OH)2(NH3)(propylamine)] [Complex 4c]
IC50 [1, 7]: 204 µM | IC50 [1, 8]: > 257 µM | IC50 ([3]; A2780, +365 nm (5 J cm^−2 UVA)): 93.4 µM | IC50 ([3]; A2780, Dark (sham irradiated)): > 257 µM | IC50 (cisplatin)/IC50(photoPt) [3]: 1.6

cis,trans,cis-[Pt(N3)2(OH)2(NH3)(pyridine)] [Complex 7c]
IC50 ([2]; +365 nm (5 J cm^−2 UVA)): 109 µM | IC50 ([2]; Dark (sham irradiated)): > 244 µM | IC50 (cisplatin)/IC50(photoPt) ([2]; fold difference vs cisplatin under identical conditions): 2.4 | fold less phototoxic than 7t ([1]; HaCaT cells, UVA): approximately 10 fold | IC50 [1, 7]: 101 µM | IC50 [1, 8]: > 244 µM | phototoxicity / photocytotoxicity (HaCaT, A2780, A2780CIS): the most phototoxic cis compounds investigated | inhibition of DNA migration (DNA crosslinking), irradiated samples (DNA): more effective at inhibiting DNA migration (at low doses) | IC50 ([3]; A2780, +365 nm (5 J cm^−2 UVA)): 79.6 µM | IC50 ([3]; A2780, Dark (sham irradiated)): > 244 µM | IC50 (cisplatin)/IC50(photoPt) [3]: 1.9

trans,trans,trans-[Pt(N3)2(OH)2(NH3)(py)] [Complex 7t]
IC50 (cisplatin)/IC50(photoPt) [4]: 15.4 | IC50 (cisplatin)/IC50(photoPt) [5]: 21.2 | IC50 (cisplatin)/IC50(photoPt) [6]: 80.0 | fold more cytotoxic following irradiation than treatment with cisplatin (a number of cell lines): up to 90 × | phototoxicity / photocytotoxicity (HaCaT, A2780, A2780CIS): the most phototoxic molecule tested; also recorded: the most phototoxic complex which still maintains dark stability
